Rows were chosen to be rich in hits. Some 1.8% of all compounds tested hit in one or more screens of this group.
Rpn11 block: Rpn11 (PSMD14) deubiquitinase inhibitors, primary screen, biochemical, fluorescence polarization, uHTS; 26S proteasome non-ATPase regulatory subunit 14 (Homo sapiens), O00487; hit rate 0.59% among 360,000; calls only at 20 µM; AID 588493, 2011; human 26S proteasome, Ub4-pepOG fluorescence polarization; 20S core pre-blocked with epoxomicin;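 active = inhibition at 20 µM, scaled to each plate's controls, above about 33%, limit read from the data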
CSN inh: inhibitors of CSN-mediated cullin deneddylation, primary screen, biochemical, fluorescence polarization, uHTS | COP9 signalosome complex subunit 5 (Homo sapiens), Q92905 | Purified CSN, SCF-Nedd8-OG deneddylation | inhibition, % at 12.5 µM | hit rate 0.38% among 360,000 | AID 651999, 2013;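 active = pattern-corrected inhibition above about 35%, with an unprinted fluorescence ratio check between 0.5 and 1.5, limit read from the data, passing the limit was not always enough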;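 also: 0% = enzyme with substrate and 100% = substrate without enzyme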
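Assay system: purified human Csn5 enzyme expressed in HEK293T cells; Input: 0.24 nM Csn5 enzyme, final concentration; Reagent: 10 nM SCFSkp2-Nedd8OG; Compound dosing: 12.5 µM single point; Times: reaction 90 min, room temperature; Technique: fluorescence polarization readout.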
SUMO HTRF inh: inhibitors of in vitro SUMOylation cascade, primary screen, biochemical, HTRF, uHTS | HTRF SUMOylation assay, SAE1/SAE2 + UBC9 | SUMO-conjugating enzyme UBC9 (Homo sapiens), P63279 | inhibition, % at 35 µM | hit rate 0.36% among 290,000; in the data active = inhibition above about 50%, passing the limit was not always enough
Target sequence (P63279 whole entry, looked up): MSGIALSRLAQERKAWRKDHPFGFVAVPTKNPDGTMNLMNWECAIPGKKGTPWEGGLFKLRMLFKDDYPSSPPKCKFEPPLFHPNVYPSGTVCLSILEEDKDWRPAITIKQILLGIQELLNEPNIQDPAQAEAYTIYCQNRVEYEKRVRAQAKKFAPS
TPT1 inh: Candida albicans TPT1 enzyme inhibitors, primary screen, biochemical, fluorescence polarization; hit rate 0.81% among 300,000; AID 1962, 2009; recombinant caTPT1, FP RNA substrate dephosphorylation; tRNA 2'-phosphotransferase TPT1 (Candida albicans SC5314); inhibition, % at 5 µM;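 active = inhibition above the mean of all tested compounds plus 3 SD, set per screening campaign, cut at about 24% in these data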;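 also: plate controls were DMSO alone for no effect and ferristatin control at 100 nM for full effect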
HNF4A DNA FP: change in binding of human HNF4A to DNA, primary screen, biochemical, fluorescence polarization, FITC-DNA. Hepatocyte nuclear factor 4-alpha (Homo sapiens), P41235. 1 h. activity change, % at 10 µM. hit rate 0.3% among 360,000; in the data active = activity change above about 30%, passing the limit was not always enough
Target sequence (P41235 whole entry, looked up): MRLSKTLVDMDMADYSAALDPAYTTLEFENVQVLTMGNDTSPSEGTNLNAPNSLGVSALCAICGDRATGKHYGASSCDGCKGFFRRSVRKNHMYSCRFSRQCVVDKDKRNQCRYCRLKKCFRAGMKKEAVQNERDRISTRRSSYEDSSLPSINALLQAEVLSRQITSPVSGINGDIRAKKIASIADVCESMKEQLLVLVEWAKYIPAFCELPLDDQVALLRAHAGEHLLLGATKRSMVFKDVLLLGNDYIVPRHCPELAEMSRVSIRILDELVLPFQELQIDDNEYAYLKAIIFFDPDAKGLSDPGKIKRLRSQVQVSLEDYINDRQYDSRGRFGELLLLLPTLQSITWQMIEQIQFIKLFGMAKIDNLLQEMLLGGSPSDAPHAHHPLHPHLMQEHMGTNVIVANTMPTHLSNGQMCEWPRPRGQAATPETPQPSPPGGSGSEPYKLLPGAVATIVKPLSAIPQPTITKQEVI
SENP1 FRET inh: human SENP1 catalytic domain inhibitors, primary screen, biochemical, FRET, uHTS. inhibition, % at 10 µM. AID 624204, 2012. Sentrin-specific protease 1 (Homo sapiens), Q9P0U3. recombinant SENP1 catalytic domain, CyPet-SUMO1-YPet FRET cleavage. hit rate 0.21% among 360,000;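 active = inhibition at least 30% at 10 µM, raw YFP signal under a set limit, fluorescence ratio 0.5 to 1.5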;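 also: 0% = enzyme with DMSO and 100% = no enzyme wells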
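Test system: hSENP1 catalytic domain, recombinant; Amount: 20 pM final SENP1 enzyme; Medium: Tris pH 8 buffer plus EDTA, NaCl, BME, BSA, NP40, catalase; Schedule: 50 min enzyme reaction, room temperature, light-protected; Technique: FRET fluorescence in CFP and YFP emission channels; Controls: no-enzyme wells low, DMSO-plus-enzyme wells high control.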
* hit, by the source's call.

How did CCCCCCCCN1C(=O)[C@H](CC(=O)NCCCN2CCCC2=O)C[C@@]2(C(=O)OC)CCCCC=C12 do in these assays?
CSN inh: 48*; HNF4A DNA FP: -4; SENP1 FRET inh: 2

What do the screens show for `N#Cc1sc2nc(-c3ccccc3)cc(-c3ccco3)c2c1N`?
Rpn11 block: inactive; CSN inh: 40*; SUMO HTRF inh: 88; TPT1 inh: 10; HNF4A DNA FP: 11; SENP1 FRET inh: -17

How did COc1ccc(Cl)cc1NC(=O)CN1c2ccccc2CC1C (stereo not given) do in these assays?
Rpn11 block: inactive; CSN inh: -1; SUMO HTRF inh: -7; TPT1 inh: 0; HNF4A DNA FP: 33*; SENP1 FRET inh: -16

Results for COc1cc(C(=O)c2nccc3cc(OC)c(OC)cc23)c([N+](=O)[O-])cc1OC ?
Rpn11 block: inactive; CSN inh: 34; SUMO HTRF inh: 87*; TPT1 inh: 1; HNF4A DNA FP: -4; SENP1 FRET inh: 39*

How did COc1cc2c3nnc(-c4ccc(F)cc4)c-3cn(Cc3cccc(F)c3)c2cc1OC do in these assays?
CSN inh: 112; SUMO HTRF inh: 34; TPT1 inh: 5; HNF4A DNA FP: 115*; SENP1 FRET inh: -25

What do the screens show for `Cc1ccc(S(=O)(=O)N2CCC(C(N)=O)CC2)cc1C(=O)NC1CCCCC1`?
Rpn11 block: inactive; CSN inh: 4; TPT1 inh: -1; HNF4A DNA FP: -2; SENP1 FRET inh: 0

Results for N#CC1=C(N)Oc2cc(O)ccc2C1c1ccccc1 (stereo not given) ?
Rpn11 block: inactive; CSN inh: 1; SUMO HTRF inh: 6; TPT1 inh: 1; HNF4A DNA FP: 9; SENP1 FRET inh: -35

How did CN(CC(=O)Nc1ccc(F)cc1)CC(=O)N1CCCCCC1 do in these assays?
Rpn11 block: inactive; CSN inh: -6; HNF4A DNA FP: 1; SENP1 FRET inh: -2

How did N#Cc1c(-c2ccccc2)cc(-c2ccco2)c(C#N)c1N do in these assays?
SUMO HTRF inh: 53*

What do the screens show for `COc1ccc(C)cc1NC(=O)C1CCCN(S(=O)(=O)c2cccnc2)C1` (stereo not given)?
Rpn11 block: inactive; CSN inh: -2; SUMO HTRF inh: 6; TPT1 inh: 0; HNF4A DNA FP: 4; SENP1 FRET inh: -1

How did CCOC(=O)CC(=O)CSc1nc(-c2cccnc2)cc(C)c1C#N do in these assays?
Rpn11 block: inactive; CSN inh: -2; SUMO HTRF inh: 13; TPT1 inh: 1; HNF4A DNA FP: 4; SENP1 FRET inh: 17

Results for C=C(C)CN(CC)c1nc(N)c2c(N)nc3c(c2c1C#N)CC(=O)N3C12CC3CC(CC(C3)C1)C2 ?
Rpn11 block: inactive; CSN inh: 19; SUMO HTRF inh: 62*; TPT1 inh: -5; HNF4A DNA FP: 7; SENP1 FRET inh: -22

How did COc1cc(C(C)=O)ccc1OCC(=O)N1CCc2ccccc2C1 do in these assays?
Rpn11 block: inactive; CSN inh: 92*; SUMO HTRF inh: -14; TPT1 inh: 2; HNF4A DNA FP: 1; SENP1 FRET inh: 2

How did NC(=O)c1ccc(NC(=O)CN2CCN(Cc3ccccc3)CC2)cc1 do in these assays?
Rpn11 block: inactive; CSN inh: -4; SUMO HTRF inh: 11; TPT1 inh: -4; HNF4A DNA FP: 2; SENP1 FRET inh: 0

What do the screens show for `O=c1c(-c2c(O)cc(O)c3c(=O)cc(-c4ccc(O)cc4)oc23)c(-c2ccc(O)cc2)oc2cc(O)cc(O)c12`?
Rpn11 block: inactive; CSN inh: 31; SUMO HTRF inh: 52*; TPT1 inh: 4; HNF4A DNA FP: -24; SENP1 FRET inh: -13

How did CSc1nnc(-c2cccc(NC(=O)c3ccccc3)c2)n1C do in these assays?
Rpn11 block: inactive; CSN inh: -4; SUMO HTRF inh: -1; TPT1 inh: 2; HNF4A DNA FP: 5; SENP1 FRET inh: 4

Results for COc1cccc(CN2CCN(c3ncccn3)CC2)c1OC ?
Rpn11 block: inactive; CSN inh: 5; SUMO HTRF inh: 2; TPT1 inh: -2; HNF4A DNA FP: -1; SENP1 FRET inh: 0

How did COc1ccc(/C=C2\SC(=O)N(CCNC(=O)C3CCN(S(=O)(=O)c4cccs4)CC3)C2=O)cc1 do in these assays?
Rpn11 block: inactive; CSN inh: -4; SUMO HTRF inh: -2; TPT1 inh: -3; HNF4A DNA FP: 31*; SENP1 FRET inh: 1

What do the screens show for `CCOCCCNC(=O)C1(O)c2cc(Br)ccc2NC(=O)N1c1ccc(CC)cc1` (stereo not given)?
Rpn11 block: inactive; CSN inh: 1; SUMO HTRF inh: -11; TPT1 inh: 3; HNF4A DNA FP: -2; SENP1 FRET inh: 2

Results for COc1ccc(C(=O)Nc2ccc3[nH]c(-c4cccc(OC)c4)cc(=O)c3c2)cc1 ?
Rpn11 block: inactive; CSN inh: -3; SUMO HTRF inh: 11; TPT1 inh: -2; HNF4A DNA FP: 2; SENP1 FRET inh: -4

Results for CCOc1ccc(-c2nn(-c3ccccc3)cc2/C=C2\SC(N)=NC2=O)cc1C ?
Rpn11 block: inactive; CSN inh: -3; SUMO HTRF inh: -7; TPT1 inh: -1; HNF4A DNA FP: 57*; SENP1 FRET inh: -2

What do the screens show for `O=C(CC[C@H]1O[C@@H](n2ccc(=O)[nH]c2=O)[C@H](O)[C@@H]1O)NCc1cccc2ccccc12`?
Rpn11 block: inactive; CSN inh: 2; HNF4A DNA FP: -1; SENP1 FRET inh: -1

How did CCOc1cc(/C=C2\C(=O)N(c3cccc(C(=O)O)c3)N=C2C(F)(F)F)ccc1OCC(=O)Nc1ccccc1OC do in these assays?
SUMO HTRF inh: 73*; TPT1 inh: 0

How did Cc1ccc(C(C)C)c(OCc2nn(CC(=O)c3ccc(OC(F)F)cc3)c3[n+]2CCCCC3)c1 do in these assays?
CSN inh: 2; SUMO HTRF inh: -9; TPT1 inh: 11; HNF4A DNA FP: 0; SENP1 FRET inh: 67*

Screening data (PubChem)
